Results from ChEMBL document CHEMBL1145421, “Discovery of novel antitumor antimitotic agents that also reverse tumor resistance” (J Med Chem, 2007).
pIC50: −log10 of the molar value. Calls of active or inactive are those of the source. The rule behind the calls is not given here.

Assays:
MCF7 [1] = assay: Cytotoxicity against human MCF7 cells after 48 hrs by SRB binding assay; assay type: functional, cell-based; conditions: MCF7, 48 h
How it was run: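 Drug-sensitive MCF-7 cells seeded at ~15% confluency and allowed 24 h recovery. Exposed 48 h to graded concentrations. Survival measured by SRB binding as % decrease versus ethanol-vehicle controls, mean of triplicate wells.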

[2] = Cytotoxicity against MRP1 overexpressing human MCF7/VP cells after 48 hrs by SRB binding assay; assay type: functional, cell-based
How it was run: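 MCF-7/VP (MRP1-expressing, Pgp-negative) cells seeded at ~15% confluency and allowed 24 h to attach. Exposed 48 h to graded concentrations without vincristine. Survival measured by SRB binding versus ethanol controls.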

[3] = Cytotoxicity against human T24 cells after 48 hrs by SRB binding assay; assay type: cell-based; conditions: T-24, 48 h
[4] = Cytotoxicity against Pgp overexpressing human NCI/ADR cells after 48 hrs by SRB binding assay; assay type: functional, cell-based; conditions: NCI/ADR-RES
How it was run: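 NCI/ADR (Pgp-overexpressing) cells seeded at ~15% confluency and allowed 24 h to attach. Exposed 48 h to graded concentrations, as solubility allowed, without vinblastine. Survival measured by sulforhodamine B binding as % decrease in SRB binding versus ethanol-vehicle controls, mean of three wells per condition.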

HL-60 [5] = assay: Cell cycle arrest in HL60 cells assessed as accumulation in […] phase at 80 nM; assay type: functional, Homo sapiens
How it was run: (§1)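 HL-60 cells exposed 24 or 48 h to drug or ethanol vehicle. Nuclei prepared by detergent-trypsin method: citrate/sucrose/DMSO buffer, trypsin, then trypsin inhibitor plus RNase A, then propidium iodide with spermine, 30 min at 4 °C. Filtered, resuspended, DNA content measured by flow cytometry. Percentages given for G0/G1, S and G2/M. Mean ± SEM.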

MCF7 [6] = assay: Growth inhibition of Pgp deficient MCF7 cells expressing MRP1; assay type: functional, cell-based; conditions: Homo sapiens
How it was run: (§2)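 NCI/ADR (Pgp-overexpressing) or MCF-7/VP (MRP1-expressing, Pgp-negative) cells were seeded at about 15% confluency and allowed to attach for 24 h. They were then exposed for 48 h to varying compound concentrations, limited by solubility, without added vinca drug. Survival was read by sulforhodamine B binding against ethanol solvent controls. Each value is the mean of three equally treated wells.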

HL-60 [7] = assay: Cell cycle arrest in HL60 cells assessed as accumulation in S phase at 80 nM; assay type: functional, Homo sapiens; how it was run: as §1
[8] = Growth inhibition of NCI/ADR cells expressing Pgp/MRP1; assay type: functional, cell-based; conditions: Homo sapiens, NCI/ADR-RES; how it was run: as §2
[9] = Growth inhibition of Pgp deficient MCF7/VP cells expressing MRP1; assay type: functional, cell-based; conditions: Homo sapiens; how it was run: as §2
A10 = assay: Induction of microtubule loss in rat A10 cells at 5 uM after 24 hrs; assay type: functional, cell-based
HL-60 [10] = assay: Cell cycle arrest in HL60 cells assessed as accumulation in G0/G1 phase at 80 nM; assay type: functional, Homo sapiens; how it was run: as §1
HL-60 [11] = assay: Cell cycle arrest in HL60 cells assessed as accumulation in […] phase at 200 nM; assay type: functional, Homo sapiens; how it was run: as §1
HL-60 [12] = assay: Cell cycle arrest in HL60 cells assessed as accumulation in G0/G1 phase at 200 nM; assay type: functional, Homo sapiens; how it was run: as §1
HL-60 [13] = assay: Cell cycle arrest in HL60 cells assessed as accumulation in S phase at 200 nM; assay type: functional, Homo sapiens; how it was run: as §1
NCI/ADR = assay: Inhibition of P-glycoprotein activity assessed as increase in accumulation of [3H]vinblastine in NCI/ADR cells; assay type: cell-based; conditions: Homo sapiens

Compound	pIC50 (MCF7 [1])	pIC50 [2]	pIC50 [3]	pIC50 [4]	pIC50 (MCF7 [6])	pIC50 [8]	pIC50 [9]	other results
COc1ccc(CCc2cn(Cc3ccccc3)c3nc(N)nc(C)c23)cc1	4.89	4.64	4.50	4.66	–	–	–	–
CC[C@]1(O)C[C@@H]2CN(CCc3c([nH]c4ccccc34)[C@@](C(=O)OC)(c3cc4c(cc3OC)N(C)[C@H]3[C@@](O)(C(=O)OC)[C@H](OC(C)=O)[C@]5(CC)C=CCN6CC[C@]43[C@@H]65)C2)C1 [VINBLASTINE]	–	–	–	–	8.55	< 6.43	8.52	Activity (HL-60 [5]): 10.1%; Activity (HL-60 [7]): 6.6%; Activity (A10): Active; Activity (HL-60 [10]): 83.3%
Cc1nc(N)nc2c1c(CCc1ccccc1)cn2Cc1ccccc1	4.97	4.74	4.90	4.74	–	–	–	–
CC(=O)O[C@H]1C(=O)[C@@]2(C)[C@H]([C@H](OC(=O)c3ccccc3)[C@]3(O)C[C@H](OC(=O)[C@H](O)[C@@H](NC(=O)c4ccccc4)c4ccccc4)C(C)=C1C3(C)C)[C@]1(OC(C)=O)CO[C@@H]1C[C@@H]2O [PACLITAXEL]	–	–	–	–	8.60	5.57	8.55	Activity (HL-60 [11]): 10.5%; Activity (HL-60 [12]): 67.3%; Activity (HL-60 [13]): 22.2%
COc1ccccc1CCc1cn(Cc2ccccc2)c2nc(N)nc(C)c12	5.64	5.59	5.60	5.57	–	–	–	Activity (NCI/ADR): Dose-dependent effect
